Screening data as filed in PubChem BioAssay.
Most compounds without a hit are left out; they make up all but 2.3% or so of the library.
ABCB1 block: blocks JC-1 efflux by human ABCB1 transporter; P08183; CCRF-Adr cells, flow cytometry; inhibition, % at 6.6 µM; actives 0.067% (n = 190,000); AID 1326; in the data active = inhibition above about 40%;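 also: 0% = vehicle and 100% = reference inhibitor; higher value means more JC-1 retained so stronger ABCB1 efflux block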
sdo1 growth: compounds rescuing growth of sdo1-depleted yeast, bone marrow failure model; S. cerevisiae sdo1-depleted JHY4D growth rescue, OD600 30 h; active compounds read high; pdr5 snq2 efflux-pump mutant strain; z-score at 10 µM; actives 0.21% (n = 140,000); AID 817;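 active = z-score above 3 at both the 24 hr and the 30 hr optical density reads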;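 also: z-score against mean and SD of all compound wells on the same plate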
ABCG2 block: inhibitors of human ABCG2 transporter, ABCB1 counter-screen; Q9UNQ0; IgMXP3 cells, JC-1 efflux, flow cytometry; inhibition, % at 6.6 µM; actives 0.1% (n = 190,000);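 active = inhibition above 80%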;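 also: 0% = DMSO and 100% = nicardipine control wells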
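Assay system – ABCG2 IgMXP3 and barcoded ABCB1 CCRF-Adr cell mix · Input – 3 million cells/mL in well · Reagent – JC-1 fluorescent substrate · Compound – single test compound dose, 6.6 µM final · Timing – 10 min exposure at 25 °C with rotation, no wash · Detection – flow cytometry of retained JC-1 fluorescence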
Insulin prom up: MIN6 insulin promoter up-regulation; actives 0.3% (n = 190,000); MIN6 insulin promoter-GFP reporter, high-content imaging; active compounds read high; z-score at 5 µM;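 active = z-score above 3 at 5 µM with at least 500 cells counted in the well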
ROMK mod: modulates human ROMK potassium channel activity; P48048; Tet-inducible ROMK, thallium flux fluorescence; actives lie on both sides; B-score at 10 µM; actives 2% (n = 130,000); AID 1918;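 active = signal ratio slope over the read window, or its plate-corrected B-score, at least 3 SD from the plate mean, either direction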;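 also: B-score of the F/F0 ratio slope over 7 to 12 s after thallium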
Autophagy mod: alters autophagy in cells; MEF GFP-LC3 puncta imaging; test concentration mostly 10 µM; calls only at 10 µM (by protocol); actives 0.98% (n = 190,000);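 active = percentage of spot-positive cells more than 3 SD above its plate mean, without a fluorescence outlier flag or 80% toxicity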;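 also: spot-positive cell cutoff set from DMSO-treated cells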
Starred values were filed as active, the others as inactive; i = inactive; ? = inconclusive; . = not tested or not shown; + = active, no number; ! = a repeat was not active.

SMILES	ABCB1 block	sdo1 growth	ABCG2 block	Insulin prom up	ROMK mod	Autophagy mod
Cc1ccc(NC(=O)CN2C(=O)C3C4C=CC(C4)C3C2=O)cc1 (stereo not drawn)	0	.	2	0.61	-0.48	+
COC(=O)c1ccccc1NC(=O)N[C@@H](C)C(=O)OC	0	0.23	1	.	.	i
CCOCCc1c(O)nc(SCCOc2ccc(C)c(C)c2)[nH]c1=O	0	.	0	.	-0.24	i
CC(=O)c1ccc(C(=O)Nc2nnc(-c3ccc(Cl)cc3)o2)cc1	.	.	.	0.66	.	.
CCOC(=O)N1CCC(NC(=O)c2cc(C(=O)Nc3ccc(S(=O)(=O)N4CCOCC4)cc3)ccc2CO)CC1	2	.	6	-0.37	-0.38	i
CC(C)c1onc(C(=O)N2CCCCCC2)c1[N+](=O)[O-]	1	.	19	-0.28	-0.82	i
O=C(CCc1ccccc1)N1CCN(c2ccc(Cl)cc2)CC1	1	-1	7	-0.37	-1.4	i
CCc1ccc2oc(-c3cc(N)cc(C)c3O)nc2c1	0	-1.6	0	-1.5	0.55	+
O=c1c2c(-c3ccccc3)csc2nc2c3ccccc3c(NCCN3CCOCC3)nn12	0	.	5	-2.6	-1	+
COC(=O)Oc1nsnc1N1CCOCC1	1	0.68	2	.	.	i
O=C1/C(=C/c2cccs2)SC(=S)N1c1cccc(O)c1	.	.	.	-1.5	.	.
COc1ccc(C(=O)Nc2nnc(-c3cccs3)s2)cc1	0	-0.41	3	0.41	2.3	+
CCOc1cc(C)c(S(=O)(=O)Nc2ccc3cn[nH]c3c2)cc1C	0	0.38	0	4.2*	.	i
COC1=CCC2([N+](=O)[O-])CN(CCO)CC1([N+](=O)[O-])C2 (stereo not drawn)	1	2.6	4	3*	-0.0039	i
O=C(Nc1nnc(-c2ccccc2)o1)c1ccc(Cl)cc1	0	-2.1	0	-0.63	10*	i
O=C(c1ccc(COc2ccccc2Cl)o1)N1CCN(Cc2ccc3c(c2)OCO3)CC1	1	-0.99	3	-0.19	-0.96	+!
COc1ccc(N=c2oc3c(OC)cccc3cc2C(=O)NCc2ccco2)cc1OC	0	0.15	2	-0.76	.	+
CN=C1c2cc3cc(OC)ccc3n2CCN1Cc1ccccc1	0	-0.39	1	-0.98	-1.2	+
CCOC(=O)c1sc(NC(=S)NC(=O)c2ccccc2)c(C(=O)OCC)c1C	-1	-0.89	-5	-0.47	.	+
CCN(CC)S(=O)(=O)c1ccc2oc(C(=O)NC(C)C)c(C)c2c1	9	-0.58	94*	1.3	1.1	i
COc1ccc(Cl)cc1-c1nc(-c2ccc(NC(=O)c3ccncc3)cc2)no1	.	.	.	.	.	i
CN1CCc2c(sc(NC(=O)c3cc4cc([N+](=O)[O-])ccc4s3)c2C(N)=O)C1	0	.	3	?	-0.00097	+
Fc1ccc(CNc2ncnc3c2cnn3-c2ccccc2)cc1	1	-1.6	7	-0.03	.	+
CCn1nnc2sc3c(c2c1=O)CCC(C)C3 (stereo not drawn)	0	0.02	3	3.6*	.	i
Cc1ccc(Nc2nc(N)nc(CN3CCN(Cc4ccc5c(c4)OCO5)CC3)n2)cc1Cl	1	-1.2	1	-2.1	.	+
SMILES	ABCB1 block	sdo1 growth	ABCG2 block	Insulin prom up	ROMK mod	Autophagy mod
Cc1ccc(CNc2ccc3c(c2)OCO3)c(C)c1	1	0.23	8	.	-0.73	+
COc1ccc(-n2c(C)cc(/C=C3\SC(=S)N(Cc4ccco4)C3=O)c2C)cc1	10	0.47	32	2.8	-0.13	+
CCCCCCNS(=O)(=O)c1ccc(NC(=O)C2CCCO2)cc1 (stereo not drawn)	1	1.1	2	-0.02	0.048	i
N#C/C(=C\c1c[nH]c2ccccc12)C(=O)NCC1CCCO1 (stereo not drawn)	1	.	8	0.2	1.2	i
O=C(O)c1ccccc1C(=O)c1ccc(Br)s1	0	.	-1	0.28	1	i
COC(=O)c1sccc1NC(=O)/C=C\c1ccc(Cl)cc1Cl	0	0.68	1	2.2	0.93	+
C=CCN1C(=O)/C(=C2/Sc3ccc(OC)cc3N2C)SC1=Nc1cccc(O)c1	0	.	16	0.95	-0.23	+
COc1ccc(C)cc1N(CC(=O)N1CCc2ccccc2C1)S(C)(=O)=O	0	.	0	0.3	0.0041	i
COc1ccc(OC)c(N(CC(=O)N2CCN(c3cc(Cl)ccc3C)CC2)S(C)(=O)=O)c1	3	-1.6	8	-0.43	-0.65	+
CC(C)(C)CC(=O)Nc1nnc(C(F)(F)F)s1	1	0.89	8	0.19	-0.023	i
N#CC(C(=O)NC1CC1)c1nc2ccccc2nc1N1CCCC1 (stereo not drawn)	1	-1.4	4	1.8	-1.8	i
COc1ccccc1NC(=O)c1cc2ccccc2o/c1=N\O	0	-1.1	12	0.87	.	.
Cc1c(C(=O)Nc2ccc(Cl)cc2)c2ccccn2c1C(=O)c1ccccc1	2	-1.2	14	0.31	1.1	i
O=C(N/N=C/c1c(Nc2cccc(C(F)(F)F)c2)nc2ccccn2c1=O)c1ccccc1	-1	-2	-7	.	.	+
CCc1ccc2[nH]c(=O)c(C(c3nnnn3CC3CCCO3)N3CCN4CCCC4C3)cc2c1 (stereo not drawn)	1	0.36	7	0.68	-2.4*	i
COc1ccc(CC(=O)N2CCC(Nc3nc4ccccc4n3Cc3ccc(F)cc3)CC2)cc1	3	0.23	23	.	-4*	i
O=C1CCC(=O)N1CCC(c1ccc(F)cc1)c1ccco1 (stereo not drawn)	-1	0.61	1	.	.	i
CCOc1ccc2nc(C)cc(Nc3cccc([N+](=O)[O-])c3)c2c1	0	0.22	3	-3.4	0	+
Cc1cc(-c2csc3nc[nH]c(=S)c23)cc(C)c1C	0	.	11	-0.65	5.2*	i
Cc1nc(N2CCc3ccccc3C2)[nH]c(=O)c1Cc1ccccc1	1	.	6	1.5	0.052	i
CCN(CC)c1ccc(/C=N/Nc2nc3ccccc3[nH]2)cc1	0	-1.4	-2	0.16	0.31	+
COc1ccc(-c2ccc(CO)o2)cc1N	0	.	1	-0.15	0.64	+
CCC(Sc1nc2cc3c(cc2c(=O)n1Cc1ccco1)OCO3)C(=O)Nc1cccc(OC)c1 (stereo not drawn)	1	0.33	2	0.13	.	+
CC1CCN(S(=O)(=O)c2ccc3c(c2)c(=O)c(C(=O)N2CCCCC2)cn3C)CC1	1	-0.02	13	4.9*	.	i
C/C(=N\NC(=O)CN1CCN(Cc2ccccc2)CC1)c1cccs1	.	.	.	0.35	.	.
